# Screens deposited in PubChem by several laboratories.
# PTEN del growth: growth suppressors of cells with PTEN tumor suppressor deletion; HCT116 PTEN-null viability, CellTiter-Glo, 60 h; stronger effect = lower value; viability, % at 10 µM; 140,000 compounds, 1.2% hits;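 active = viability at or below a set limit, 4 SD under the median of all tested compounds, cut at about 3.7% in these data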;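 note: PTEN knockout HCT116 line with beta catenin targeted HCT116 as companion control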
# TNAP act hiacc: TNAP (human) activation, high acceptor | P05186 | purified TNAP, CDP-star luminescence, 1 M DEA, 30 min; stronger effect = higher value; 0 = EDTA background, 1 = DMSO-only activity | activation factor at 20 µM | 200,000 tested, under 10 active | AID 1136;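 active = activation factor at least 2 at 20 µM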
# Target sequence (P05186 whole entry, looked up): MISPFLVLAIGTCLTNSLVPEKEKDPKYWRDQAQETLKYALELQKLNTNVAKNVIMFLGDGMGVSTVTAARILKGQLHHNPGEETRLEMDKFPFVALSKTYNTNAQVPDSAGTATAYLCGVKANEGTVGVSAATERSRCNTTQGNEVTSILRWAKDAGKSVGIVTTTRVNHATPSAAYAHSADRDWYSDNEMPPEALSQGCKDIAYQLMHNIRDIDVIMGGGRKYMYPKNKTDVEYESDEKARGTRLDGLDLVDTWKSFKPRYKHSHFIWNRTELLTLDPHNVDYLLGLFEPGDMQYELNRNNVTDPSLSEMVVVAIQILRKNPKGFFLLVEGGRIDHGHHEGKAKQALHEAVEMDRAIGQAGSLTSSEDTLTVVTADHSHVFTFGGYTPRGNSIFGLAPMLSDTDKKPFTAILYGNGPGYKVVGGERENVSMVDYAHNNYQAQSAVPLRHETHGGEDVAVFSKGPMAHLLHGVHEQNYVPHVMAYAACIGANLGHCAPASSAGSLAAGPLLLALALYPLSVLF
#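 Dosing: 20 µM single point. System: human TNAP. Amount: TNAP 1/800 final. Incubation: 30 min, room temperature. Read-out: TNAP activation factor scaled between EDTA and DMSO control wells. Signal: luminescence from CDP-star hydrolysis. Medium: 1 M DEA, pH 9.8, Mg2+, Zn2+. Control set: EDTA negative control, DMSO positive control.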
# TNAP inh hi DEA: blocks human TNAP under high phosphate acceptor concentration; P05186; AID 1135; inhibition, % at 20 µM; purified TNAP, CDP-star luminescence, 1 M DEA; 200,000 compounds, 0.03% hits;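 active = over 50% inhibition of tissue-nonspecific alkaline phosphatase at 20 µM in the single-dose screen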
# TNAP inh noacc: blocks human TNAP activity with no phosphate acceptor present; P05186; purified TNAP, CDP-star luminescence, 30 min; inhibition, % at 20 µM; 200,000 compounds, 0.26% hits;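 active = tissue-nonspecific alkaline phosphatase inhibition above about 50% at 20 µM in the single-dose screen, limit read from the data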
# bCat KO growth: beta-catenin-lacking colon tumor cell growth suppression | HCT116 beta-catenin knockout viability, CellTiter-Glo, 60 h; stronger effect = lower value | viability, % at 10 µM | 140,000 compounds, 1.5% hits | AID 818;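 active = viability at or under a set limit, the compound median less 4 SD, cut at about 6% in these data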
# Lmaj promast: Leishmania major promastigote growth inhibition | 200,000 compounds, 9% hits | inhibition, % at 10 µM | Leishmania major promastigotes, resazurin fluorescence viability; in the data active = inhibition above about 50%;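 note: promastigotes grown with compound for 44 hours at 28 °C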
# Lmaj promast 1uM: inhibitors of Leishmania major promastigote growth, repeat at 1 uM. shares compounds with Lmaj promast. L. major promastigote growth, resazurin fluorescence, 48 h. inhibition, % at 1 µM. 1,100 compounds, 13% hits;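 active = inhibition above about 50% in both repeat tests, limit read from the data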
# Hits are given with their value; – = inactive; · = no result shown. Most compounds without a hit are left out; they make up all but 9.6% or so of the library.
SMILES,PTEN del growth,TNAP act hiacc,TNAP inh hi DEA,TNAP inh noacc,bCat KO growth,Lmaj promast,Lmaj promast 1uM
Cc1c(Cl)cccc1N/C(SCC(=O)N1CCCCCC1)=C(/C#N)c1nc2ccccc2s1,1.6,–,–,–,1.7,100,–
c1ccc2c(c1)nc(N1CCOCC1)c1c3ccccc3[nH]c21,–,–,–,–,–,53,–
CC1Cc2ccccc2N1C(=O)CSc1nnc(Cc2ccccc2)n1CCc1ccccc1 (stereo not given),–,–,–,–,–,51,–
COc1ccc(OC)c(N(CC(=O)Nc2cccc(C(F)(F)F)c2)S(C)(=O)=O)c1,·,–,–,–,·,–,·
Cc1[nH]c2c(ccc3ccccc32)c1C1C(CCN)C1(C)C (stereo not given),1.8,–,–,–,1.9,100,–
CCCn1c(-c2ccc(OC)cc2)nc2ccccc21,–,–,–,–,–,96.2,–
COCCNc1nnc(SCC(=O)Nc2cc(-c3ccccc3)nn2-c2ccccc2)s1,–,–,–,–,–,–,·
O=C(CSc1ccc(Cl)cc1)Nc1ccc(N2CCN(c3ccccc3)CC2)c(F)c1,–,–,–,–,–,–,·
O=C(NC(=S)NCC1CCCO1)c1ccc(Cl)cc1 (stereo not given),–,–,–,–,–,–,·
OC1(c2ccc(F)cc2)CCN(Cc2ccccc2)C1 (stereo not given),–,–,–,–,–,88,–
C1CCC(C(CC2CCCCN2)C2CCCCC2)CC1 (stereo not given),2.2,–,–,–,1.5,100,–
COc1cccc(/C=N/NC(=O)c2ccc(-c3ccccc3)cc2)c1O,–,–,–,–,–,100,–
Oc1cccc(C(O)CNCc2ccc(-c3ccccc3)cc2)c1 (stereo not given),·,–,–,–,·,91,–
Cc1cc(C(=O)CN2C(=O)NC3(CCCc4ccccc43)C2=O)c(C)n1Cc1ccco1 (stereo not given),–,–,–,–,–,–,·
CC(=O)OCC(=O)Nc1c(C)cccc1C,·,–,–,–,·,–,·
CC1CN(C(=O)COC(=O)c2ccc(Cl)nc2)CC(C)O1 (stereo not given),·,–,–,–,·,–,·
Cc1ccccc1NC(=O)c1ccc(CN(c2ccccc2)S(=O)(=O)c2ccccc2)cc1,–,–,–,–,–,–,·
Cc1cccc(NC(=S)NC2CC3CCCC(C2)N3CC(C)C)c1 (stereo not given),–,–,–,–,–,95,–
CCCCc1cc(O)c(CCCC)c(O)c1,–,–,–,–,–,99,–
O=C(Nc1ccc(Cl)cc1)Nc1nnc(Cc2ccc([N+](=O)[O-])cc2)s1,–,–,–,–,–,–,·
O=C(CNC(=O)c1ccc(-c2ccccc2)cc1)OCc1c(F)cccc1Cl,–,–,–,–,–,–,·
O=C(CCCN1C(=O)c2cccc3cccc(c23)C1=O)NC1CCS(=O)(=O)C1 (stereo not given),·,–,–,–,·,–,·
O=[N+]([O-])c1cc(S(=O)(=O)Nc2ccccc2)ccc1-n1nnc2ccccc21,–,–,–,–,–,66,–
Cc1ccc(OC(=O)c2sc(Cl)nc2C)cc1C,–,–,–,–,–,–,·
COc1cc(NC(C)CCCN)c2ncccc2c1Oc1ccccc1 (stereo not given),–,–,–,–,–,101,101
SMILES,PTEN del growth,TNAP act hiacc,TNAP inh hi DEA,TNAP inh noacc,bCat KO growth,Lmaj promast,Lmaj promast 1uM
CN1CCc2c(sc3c2C(=O)NC(c2cccs2)N3)C1 (stereo not given),–,–,–,–,–,–,·
COCCCn1[nH]c2c3c(ccc2c1=O)C(=O)c1ccccc1C3=O,–,–,–,–,–,93.7,–
CCC(C)Nc1nc2c(c(=O)n(C)c(=O)n2C)n1Cc1cccc(C)c1 (stereo not given),–,–,–,–,–,83.2,–
CCOC(=O)c1c(NC(=O)CCN2CCOCC2)sc2c1CC(C)(C)OC2,–,–,–,–,–,–,·
CC(C)(C)C1CCc2sc(-c3nnc(CCl)o3)cc2C1 (stereo not given),·,–,–,–,·,91,–
C[C@@H]1CN(c2c(F)c(N)c3c(=O)c(C(=O)O)cn(C4CC4)c3c2F)C[C@H](C)N1,·,–,–,–,·,·,·
FC(F)(F)c1nnc(-c2ccccc2)nc1Sc1ccccc1,1.3,–,–,–,1.6,51.9,–
O=C(CSc1nc2ccccc2s1)NCCOc1ccccc1,–,–,–,–,–,–,·
CNC(=S)NC(CC(=O)OC)c1ccc2c(c1)OCO2 (stereo not given),·,–,–,–,·,–,·
COc1cccc(C(=O)NC2CCN(C(=O)N3c4ccccc4Sc4ccccc43)CC2)c1,–,–,–,–,–,71,–
CC1=Nc2cccc3cccc(c23)N1C,–,–,–,–,–,85,–
Cc1c(NC(=O)OC(C)C)sc(=S)n1C,–,–,–,–,–,97,–
COCCN1C(=S)NC(c2cccc(C(F)(F)F)c2)C(C(=O)N2CCOCC2)=C1C (stereo not given),·,–,–,–,·,–,·
CCOC(=O)c1cc(-c2ccc(N)cc2)sc1N,–,–,–,–,–,60,–
COc1ccccc1NS(=O)(=O)c1cccc(C(=O)OCC(=O)Nc2cc(C)on2)c1,–,–,–,–,–,–,·
O=[N+]([O-])c1ccc(/C=N/N/C(=N/c2ccccn2)c2ccccn2)cc1,–,–,–,–,–,–,·
C[n+]1cc(-c2ccccc2)n2c1CCCCC2,–,–,–,–,–,–,·
O=S(=O)(Nc1cccc(-c2ccc3nncn3n2)c1)c1ccc(Cl)s1,·,–,–,–,·,–,·
CCCCC(c1nnnn1CC1CCCO1)N1CCN(c2ccccc2)CC1 (stereo not given),·,–,–,–,·,–,·
Cc1cccc(COCC(CC(C)C)N2CCN(C(=O)c3ccc(C(C)(C)C)cc3)CCC2=O)c1 (stereo not given),–,–,–,–,–,58,–
COc1cc(NC(=S)N2CCN(CCO)CC2)c(OC)cc1Cl,·,–,–,–,·,–,·
Cc1ccc(S(=O)(=O)N(C)CCCC(=O)Nc2ccc(C)cc2C)cc1,–,–,–,–,–,–,·
CCC(=O)N1CCc2cc(Br)cc(S(=O)(=O)N(C)c3ccc(OC)cc3OC)c21,·,–,–,–,·,–,·
Cc1cccc(/C=N/Nc2ccc3ccccc3n2)c1,·,–,–,–,·,–,·
COc1ccc(CN(C(=O)c2cnccn2)C(C(=O)Nc2ccc(F)cc2)c2ccccc2)cc1 (stereo not given),–,–,–,–,–,62,–
CC(=O)Nc1ccc(NC(=O)C2CCN(C(=O)c3cccs3)CC2)cc1,·,–,–,–,·,–,·
Cc1cccc(-c2nnc(SCC#N)n2-c2ccccc2)c1,–,–,–,–,–,–,·
Cc1cc(-c2ccccc2)cc(-c2ccccc2)[n+]1C,·,–,–,–,·,59,–
